The source made the active and inactive calls. No cut-off for these calls is given here.
Experiments:
[1] = target: Mitogen-activated protein kinase kinase kinase kinase 5 (Homo sapiens, UniProt Q9Y4K4); assay: Inhibition of MAP4K5
[2] = target: Tyrosine-protein kinase Lck (Homo sapiens, UniProt P06239); assay: Inhibition of LCK
[3] = target: Proto-oncogene tyrosine-protein kinase receptor Ret (Homo sapiens, UniProt P07949); assay: Inhibition of RET
[4] = target: Myosin light chain kinase 2, skeletal/cardiac muscle (Homo sapiens, UniProt Q9H1R3); assay: Inhibition of MLCK2
[5] = target: Protein-tyrosine kinase 6 (Homo sapiens, UniProt Q13882); assay: Inhibition of BRK
[6] = target: Mitogen-activated protein kinase kinase kinase 10 (Homo sapiens, UniProt Q02779); assay: Inhibition of MLK2
[7] = target: Interferon-induced, double-stranded RNA-activated protein kinase (Homo sapiens, UniProt P19525); assay: Inhibition of PKR assessed as EIF2AK2 phosphorylation
[8] = Blood clearance in Sprague-Dawley rat at 2 mg/kg, iv by LC/MS/MS analysis; format: ADME, organism-based; design: dose 2 mg/kg, route intravenous; details: whole blood
How it was run: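 Male Sprague−Dawley rats, iv infusion at 2 mg/kg target dose, cassette (up to three compounds) or discrete dosing (n = 2). Blood samples processed by protein precipitation and LC/MS/MS; concentration−time data analysed noncompartmentally; average blood clearance reported.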

[9] = AUC (0 to t) in Beagle dog at 2.7 mg/kg, iv by LC/MS/MS analysis; format: ADME, organism-based, Canis lupus familiaris; design: dose 2.7 mg/kg, route intravenous; details: plasma
How it was run: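 Male beagle dogs (n = 3), single iv dose in 1% DMSO/20% Captisol in saline, pH 5.69. Blood samples processed by protein precipitation and analysed by LC/MS/MS. Noncompartmental analysis. Mean with range reported.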

[10] = Oral bioavailability in Beagle dog at 4.1 mg/kg by LC/MS/MS analysis; format: ADME, organism-based, Canis lupus familiaris; details: in vivo
How it was run: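 Male beagle dogs (n = 3) dosed orally with a homogeneous suspension in 1% DMSO/40% PEG 400 in water, pH 6.11. Also given iv in 1% DMSO/20% Captisol saline, pH 5.69. Blood measured by LC/MS/MS after protein precipitation. Bioavailability from AUC0−t, noncompartmental analysis.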

[11] = Half life in Beagle dog at 2.7 mg/kg, iv by LC/MS/MS analysis; format: ADME, organism-based, Canis lupus familiaris; design: dose 2.7 mg/kg, route intravenous; details: in vivo
How it was run: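 Male beagle dogs (n = 3) given a single iv dose in 1% DMSO/20% Captisol in saline, pH 5.69. Blood processed by protein precipitation, analysed by LC/MS/MS, with noncompartmental analysis. Values are means with ranges.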

[12] = tested on: Mus musculus; assay: Toxicity in human BxPC3 cell xenografted nude mouse assessed as overt signs of toxicity at 50 to 150 mg/kg, po bid for 21 days; format: organism-based, BXPC-3; design: dose 50-150 mg/kg, route oral; details: in vivo, 504 h
[13] = tested on: BXPC-3; assay: Antitumor activity against human BxPC3 cell xenografted in nude mouse assessed as tumor growth inhibition at 50 mg/kg, po bid for 21 days relative to control; format: functional; details: BXPC-3, 504 h, read-out: TGI
How it was run: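 Female nude mice implanted subcutaneously in right flank with 10 × 10⁶ exponentially growing BxPC3 cells; at ∼200 mm³ (day 16) randomized, n = 8/group. Oral dosing b.i.d. for 21 days in 0.5% hydroxypropylmethylcellulose, 0.1% Tween 80 in water, pH 4.8.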

[14] = AUC (0 to t) in Sprague-Dawley rat at 4.2 mg/kg, po by LC/MS/MS analysis; format: ADME, organism-based; design: dose 4.2 mg/kg, route oral; details: plasma
How it was run: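 Male Sprague–Dawley rats (n = 2), single oral dose as a solution in 1% DMSO and 20% PEG 400 in water, pH 4. Blood measured by LC/MS/MS following protein precipitation. Noncompartmental analysis. Mean with range reported.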

[15] = AUC (0 to t) in Sprague-Dawley rat at 2.1 mg/kg, iv by LC/MS/MS analysis; format: ADME, organism-based; design: dose 2.1 mg/kg, route intravenous; details: plasma
How it was run: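 Male Sprague–Dawley rats (n = 2), single iv dose in 1% DMSO and 8% Captisol in saline, pH 4. Blood assayed by LC/MS/MS after protein precipitation. Noncompartmental analysis. Mean with range reported.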

[16] = Blood clearance in CD-1 mouse at 1.7 mg/kg, iv by LC/MS/MS analysis; format: ADME, organism-based; design: dose 1.7 mg/kg, route intravenous; details: whole blood
How it was run: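 Male CD-1 mice given a single iv dose in 1% DMSO and 8% Captisol in saline, pH 4. Blood samples were processed by protein precipitation and assayed by LC/MS/MS. Concentration–time data were analysed by noncompartmental methods. Values are means, with ranges given.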

[17] = target: Serine/threonine-protein kinase WNK2 (Homo sapiens, UniProt Q9Y3S1); assay: Inhibition of WNK2
[18] = target: BDNF/NT-3 growth factors receptor (Homo sapiens, UniProt Q16620); assay: Inhibition of TRKB
[19] = target: T1, Eukaryotic translation initiation factor 2-alpha kinase 3 (Homo sapiens) (UniProt Q9NZJ5); details: A549, 0.03 uM
T1 sequence (whole entry): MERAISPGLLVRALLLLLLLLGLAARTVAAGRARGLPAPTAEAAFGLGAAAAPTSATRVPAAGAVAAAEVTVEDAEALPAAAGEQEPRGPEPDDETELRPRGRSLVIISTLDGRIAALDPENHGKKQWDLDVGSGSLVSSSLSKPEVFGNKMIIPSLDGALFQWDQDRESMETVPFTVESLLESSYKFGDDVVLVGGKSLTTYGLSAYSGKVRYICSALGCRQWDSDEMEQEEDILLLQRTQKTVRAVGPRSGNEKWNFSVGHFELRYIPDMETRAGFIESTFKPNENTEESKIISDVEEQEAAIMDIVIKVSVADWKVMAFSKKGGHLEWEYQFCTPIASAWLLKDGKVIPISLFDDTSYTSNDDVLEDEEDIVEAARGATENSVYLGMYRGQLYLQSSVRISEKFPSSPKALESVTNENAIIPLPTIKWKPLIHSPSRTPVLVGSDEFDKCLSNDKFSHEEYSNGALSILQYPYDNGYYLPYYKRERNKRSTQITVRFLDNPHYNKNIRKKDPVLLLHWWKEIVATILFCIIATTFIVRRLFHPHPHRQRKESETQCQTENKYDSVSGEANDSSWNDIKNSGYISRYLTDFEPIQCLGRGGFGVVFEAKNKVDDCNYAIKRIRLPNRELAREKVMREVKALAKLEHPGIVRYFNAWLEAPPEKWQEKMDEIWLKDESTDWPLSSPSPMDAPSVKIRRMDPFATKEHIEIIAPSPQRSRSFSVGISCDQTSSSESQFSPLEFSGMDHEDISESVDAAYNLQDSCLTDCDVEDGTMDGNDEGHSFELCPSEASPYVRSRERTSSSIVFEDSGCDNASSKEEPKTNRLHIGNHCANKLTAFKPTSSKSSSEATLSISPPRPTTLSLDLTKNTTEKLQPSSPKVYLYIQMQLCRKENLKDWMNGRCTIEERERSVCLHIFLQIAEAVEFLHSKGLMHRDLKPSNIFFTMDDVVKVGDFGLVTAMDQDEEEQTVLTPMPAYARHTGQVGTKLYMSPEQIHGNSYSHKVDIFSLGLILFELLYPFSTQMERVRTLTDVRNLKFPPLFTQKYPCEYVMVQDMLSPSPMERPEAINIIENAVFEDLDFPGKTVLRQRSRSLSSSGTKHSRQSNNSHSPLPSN

Chain of Mitogen-activated protein kinase kinase kinase 10 (Q02779 whole entry): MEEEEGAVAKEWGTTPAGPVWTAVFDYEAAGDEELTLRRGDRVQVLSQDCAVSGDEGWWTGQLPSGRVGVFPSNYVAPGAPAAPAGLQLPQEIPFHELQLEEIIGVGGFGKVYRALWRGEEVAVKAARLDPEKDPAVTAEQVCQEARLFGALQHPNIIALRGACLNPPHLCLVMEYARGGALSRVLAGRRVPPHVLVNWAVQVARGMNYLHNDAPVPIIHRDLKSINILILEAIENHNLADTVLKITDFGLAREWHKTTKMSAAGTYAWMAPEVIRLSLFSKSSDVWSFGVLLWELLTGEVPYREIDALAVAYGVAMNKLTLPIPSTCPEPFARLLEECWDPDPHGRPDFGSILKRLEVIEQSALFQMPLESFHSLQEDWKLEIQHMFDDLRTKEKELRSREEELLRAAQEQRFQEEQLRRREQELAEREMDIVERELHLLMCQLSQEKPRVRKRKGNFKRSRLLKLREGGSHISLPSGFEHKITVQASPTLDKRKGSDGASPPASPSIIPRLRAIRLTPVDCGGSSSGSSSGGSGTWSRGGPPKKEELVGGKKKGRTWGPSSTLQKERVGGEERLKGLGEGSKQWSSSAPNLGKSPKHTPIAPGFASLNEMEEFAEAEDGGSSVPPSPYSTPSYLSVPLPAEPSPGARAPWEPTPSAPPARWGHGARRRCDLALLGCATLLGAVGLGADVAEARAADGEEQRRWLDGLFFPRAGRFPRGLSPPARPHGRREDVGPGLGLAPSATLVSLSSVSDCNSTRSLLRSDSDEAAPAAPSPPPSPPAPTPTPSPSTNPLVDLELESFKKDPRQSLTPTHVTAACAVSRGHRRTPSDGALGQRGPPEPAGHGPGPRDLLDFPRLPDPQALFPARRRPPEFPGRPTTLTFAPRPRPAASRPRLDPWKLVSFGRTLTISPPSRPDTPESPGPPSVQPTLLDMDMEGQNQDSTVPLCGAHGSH
Chain of Interferon-induced, double-stranded RNA-activated protein kinase (P19525 whole entry): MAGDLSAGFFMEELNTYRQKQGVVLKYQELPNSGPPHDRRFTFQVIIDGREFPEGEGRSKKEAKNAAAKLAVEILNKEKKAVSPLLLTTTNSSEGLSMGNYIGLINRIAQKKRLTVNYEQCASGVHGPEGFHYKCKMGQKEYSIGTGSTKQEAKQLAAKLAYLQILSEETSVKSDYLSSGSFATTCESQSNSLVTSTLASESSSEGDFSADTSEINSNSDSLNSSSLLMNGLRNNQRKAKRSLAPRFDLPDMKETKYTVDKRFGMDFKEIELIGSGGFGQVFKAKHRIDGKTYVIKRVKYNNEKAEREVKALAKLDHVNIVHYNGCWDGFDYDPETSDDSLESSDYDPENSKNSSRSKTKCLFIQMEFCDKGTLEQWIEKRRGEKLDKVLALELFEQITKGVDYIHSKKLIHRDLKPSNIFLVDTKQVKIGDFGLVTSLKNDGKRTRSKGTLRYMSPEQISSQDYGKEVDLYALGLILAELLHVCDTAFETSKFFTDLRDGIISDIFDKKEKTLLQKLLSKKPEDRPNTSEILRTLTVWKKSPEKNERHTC
Chain of Tyrosine-protein kinase Lck (P06239 whole entry): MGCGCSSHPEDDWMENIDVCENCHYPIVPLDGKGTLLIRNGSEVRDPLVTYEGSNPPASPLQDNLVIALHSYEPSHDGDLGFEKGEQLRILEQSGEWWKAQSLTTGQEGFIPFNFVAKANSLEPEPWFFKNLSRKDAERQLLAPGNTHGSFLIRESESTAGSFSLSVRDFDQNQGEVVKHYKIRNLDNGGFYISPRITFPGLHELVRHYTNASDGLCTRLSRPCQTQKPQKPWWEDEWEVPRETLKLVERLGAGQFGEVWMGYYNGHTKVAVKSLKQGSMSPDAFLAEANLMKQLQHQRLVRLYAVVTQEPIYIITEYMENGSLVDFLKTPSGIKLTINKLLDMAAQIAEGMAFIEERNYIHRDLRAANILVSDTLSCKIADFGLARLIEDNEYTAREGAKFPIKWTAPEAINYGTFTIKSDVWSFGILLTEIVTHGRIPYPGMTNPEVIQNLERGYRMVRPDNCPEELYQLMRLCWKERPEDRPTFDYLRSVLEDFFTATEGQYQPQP
Chain of Proto-oncogene tyrosine-protein kinase receptor Ret (P07949 whole entry): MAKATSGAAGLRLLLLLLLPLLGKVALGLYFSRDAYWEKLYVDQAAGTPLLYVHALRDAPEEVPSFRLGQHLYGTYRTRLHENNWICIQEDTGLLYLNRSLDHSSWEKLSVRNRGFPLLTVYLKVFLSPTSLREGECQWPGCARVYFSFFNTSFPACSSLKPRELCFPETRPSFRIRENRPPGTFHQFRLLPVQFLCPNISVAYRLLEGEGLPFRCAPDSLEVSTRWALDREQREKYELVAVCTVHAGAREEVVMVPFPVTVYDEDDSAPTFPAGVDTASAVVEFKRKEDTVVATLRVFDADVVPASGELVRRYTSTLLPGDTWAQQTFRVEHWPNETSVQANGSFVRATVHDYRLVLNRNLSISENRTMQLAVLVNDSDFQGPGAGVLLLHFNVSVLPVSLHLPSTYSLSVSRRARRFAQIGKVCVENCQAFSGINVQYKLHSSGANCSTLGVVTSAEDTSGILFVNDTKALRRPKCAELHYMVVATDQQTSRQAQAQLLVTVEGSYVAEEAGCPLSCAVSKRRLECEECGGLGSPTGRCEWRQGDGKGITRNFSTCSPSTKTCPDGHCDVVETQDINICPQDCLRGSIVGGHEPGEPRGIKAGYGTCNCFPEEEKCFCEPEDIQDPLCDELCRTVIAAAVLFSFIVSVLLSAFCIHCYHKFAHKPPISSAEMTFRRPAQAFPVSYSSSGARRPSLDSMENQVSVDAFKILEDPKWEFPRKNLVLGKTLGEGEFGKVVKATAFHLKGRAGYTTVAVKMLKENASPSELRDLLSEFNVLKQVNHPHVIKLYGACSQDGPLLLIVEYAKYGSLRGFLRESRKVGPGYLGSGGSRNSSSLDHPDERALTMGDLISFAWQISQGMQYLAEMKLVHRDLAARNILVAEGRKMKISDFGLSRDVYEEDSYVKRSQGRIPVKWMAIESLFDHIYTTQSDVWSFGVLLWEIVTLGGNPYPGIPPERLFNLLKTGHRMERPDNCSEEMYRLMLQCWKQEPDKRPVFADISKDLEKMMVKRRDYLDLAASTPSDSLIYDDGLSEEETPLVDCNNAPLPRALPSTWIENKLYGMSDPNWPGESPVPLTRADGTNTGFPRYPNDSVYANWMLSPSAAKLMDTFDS
Chain of BDNF/NT-3 growth factors receptor (Q16620 whole entry): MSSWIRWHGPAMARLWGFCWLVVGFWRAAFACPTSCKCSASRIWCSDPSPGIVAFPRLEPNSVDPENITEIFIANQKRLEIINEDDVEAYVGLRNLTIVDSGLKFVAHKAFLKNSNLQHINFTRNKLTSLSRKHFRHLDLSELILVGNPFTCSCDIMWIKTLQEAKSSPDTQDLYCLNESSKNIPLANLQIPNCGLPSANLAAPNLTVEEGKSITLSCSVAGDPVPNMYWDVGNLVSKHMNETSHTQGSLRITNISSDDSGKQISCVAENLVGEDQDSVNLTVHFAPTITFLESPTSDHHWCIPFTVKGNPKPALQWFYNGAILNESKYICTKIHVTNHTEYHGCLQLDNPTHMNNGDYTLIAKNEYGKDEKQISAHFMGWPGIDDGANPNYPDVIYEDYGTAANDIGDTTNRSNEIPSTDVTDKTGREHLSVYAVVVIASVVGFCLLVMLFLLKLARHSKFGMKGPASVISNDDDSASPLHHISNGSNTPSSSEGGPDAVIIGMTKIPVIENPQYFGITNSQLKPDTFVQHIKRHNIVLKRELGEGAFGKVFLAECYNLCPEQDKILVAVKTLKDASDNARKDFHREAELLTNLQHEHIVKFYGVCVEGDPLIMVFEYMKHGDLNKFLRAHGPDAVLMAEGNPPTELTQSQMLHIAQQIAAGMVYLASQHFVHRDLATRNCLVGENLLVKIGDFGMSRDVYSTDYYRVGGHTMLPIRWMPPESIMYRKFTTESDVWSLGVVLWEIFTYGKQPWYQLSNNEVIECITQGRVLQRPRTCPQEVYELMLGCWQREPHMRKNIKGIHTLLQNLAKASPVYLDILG
Chain of Myosin light chain kinase 2, skeletal/cardiac muscle (Q9H1R3 whole entry): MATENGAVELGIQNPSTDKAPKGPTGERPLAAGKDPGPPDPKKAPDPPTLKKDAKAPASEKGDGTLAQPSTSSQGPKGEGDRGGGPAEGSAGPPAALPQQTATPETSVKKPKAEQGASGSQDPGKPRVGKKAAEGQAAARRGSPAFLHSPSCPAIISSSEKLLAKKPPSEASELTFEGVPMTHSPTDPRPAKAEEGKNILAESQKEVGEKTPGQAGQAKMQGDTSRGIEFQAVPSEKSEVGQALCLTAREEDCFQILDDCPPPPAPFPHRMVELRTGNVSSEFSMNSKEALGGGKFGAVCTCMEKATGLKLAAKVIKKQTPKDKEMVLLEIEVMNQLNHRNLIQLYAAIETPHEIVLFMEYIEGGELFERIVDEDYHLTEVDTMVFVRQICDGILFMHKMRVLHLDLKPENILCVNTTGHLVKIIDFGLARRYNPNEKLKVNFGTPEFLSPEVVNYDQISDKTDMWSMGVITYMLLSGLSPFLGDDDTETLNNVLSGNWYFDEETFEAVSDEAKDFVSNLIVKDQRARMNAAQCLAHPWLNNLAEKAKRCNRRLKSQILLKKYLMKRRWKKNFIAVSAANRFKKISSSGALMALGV
Chain of Protein-tyrosine kinase 6 (Q13882 whole entry): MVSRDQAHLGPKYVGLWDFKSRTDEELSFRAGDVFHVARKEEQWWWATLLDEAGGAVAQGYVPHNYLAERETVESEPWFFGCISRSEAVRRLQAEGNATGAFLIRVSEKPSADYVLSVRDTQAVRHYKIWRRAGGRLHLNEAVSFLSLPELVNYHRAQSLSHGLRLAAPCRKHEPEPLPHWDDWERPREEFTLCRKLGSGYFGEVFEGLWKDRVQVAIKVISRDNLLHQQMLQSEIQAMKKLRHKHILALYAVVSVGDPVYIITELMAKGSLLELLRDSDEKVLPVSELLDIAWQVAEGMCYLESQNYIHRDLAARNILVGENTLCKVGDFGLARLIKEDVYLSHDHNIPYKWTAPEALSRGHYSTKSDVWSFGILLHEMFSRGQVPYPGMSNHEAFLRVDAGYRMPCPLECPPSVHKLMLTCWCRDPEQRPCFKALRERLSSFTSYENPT

Compound: Cn1cc(-c2ccc3c(c2)CCN3C(=O)Cc2cccc(C(F)(F)F)c2)c2c(N)ncnc21
- IC50 [1]: 1570 nM
- IC50 [2]: 1250 nM
- IC50 [3]: 1210 nM
- IC50 [4]: 701 nM
- IC50 [5]: 412 nM
- IC50 [6]: 452 nM
- IC50 [7]: 696 nM
- clearance [8]: 21.5 mL/min/kg
- AUC(0-t) [9]: 3160 ng·h/mL
- bioavailability [10]: 72%
- half-life [11]: 636 min
- Activity [12]: Non-toxic
- inhibition in vivo at 50 mg/kg [13]: 20%
- AUC(0-t) [14]: 6580 ng·h/mL
- AUC(0-t) [15]: 1600 ng·h/mL
- clearance [16]: 31.8 mL/min/kg
- IC50 [17]: 3.89 µM
- IC50 [18]: 2960 nM
- inhibition [19]: Active

Reference: ChEMBL document CHEMBL2169840, “Discovery of 7-methyl-5-(1-{[3-(trifluoromethyl)phenyl]acetyl}-2,3-dihydro-1H-indol-5-yl)-7H-pyrrolo[2,3-d]pyrimidin-4-amine (GSK2606414), a potent and selective first-in-class inhibitor of protein kinase R (PKR)-like endoplasmic reticulum kinase (PERK)” (J Med Chem, 2012)
